Compound activity from PubChem BioAssay.
SENP6 inh = inhibitors of human SENP6 protease | Recombinant SENP6 catalytic domain, aminoluciferin luminescence | inhibition, % at 10 µM | Q9GZR1 | AID 2599 | 1.8% of 330,000 active;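 active = inhibition above about 50% at the single tested dose, limit read from the data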
SENP1 FRET inh = inhibitors of human SENP1 SUMO protease catalytic domain | Q9P0U3 | recombinant SENP1 catalytic domain, CyPet-SUMO1-YPet FRET cleavage | inhibition, % at 10 µM | 0.21% of 360,000 active;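 active = inhibition at least 30% at 10 µM, raw YFP signal under a set limit, fluorescence ratio 0.5 to 1.5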
Target sequence (Q9P0U3 419-644 limits assumed): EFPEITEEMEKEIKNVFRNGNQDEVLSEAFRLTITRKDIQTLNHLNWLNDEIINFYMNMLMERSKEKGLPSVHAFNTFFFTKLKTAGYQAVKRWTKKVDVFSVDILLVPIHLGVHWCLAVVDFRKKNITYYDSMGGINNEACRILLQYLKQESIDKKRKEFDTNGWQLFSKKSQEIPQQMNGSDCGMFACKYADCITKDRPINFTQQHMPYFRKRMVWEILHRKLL
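system = hSENP1 catalytic domain, recombinant | reagent = SFCypet-SUMO1-SFYpet substrate at 25 nM | doses = one dose per compound, 10 µM, 0.5% DMSO | incubation = enzyme reaction for 50 min at room temperature, dark | measured by = FRET, CFP and YFP emission | controls = no-enzyme low, enzyme-DMSO high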
SENP7 block = blocks the human protease SENP7; Q9BQF6; recombinant SENP7, Z-RLRGG-aminoluciferin luminescence, 40 min; inhibition, % at 5 µM; 1.5% of 330,000 active; AID 434973;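 active = inhibition above about 50% at the single test dose, limit read from the data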
Target sequence (Q9BQF6 706-1050 limits assumed): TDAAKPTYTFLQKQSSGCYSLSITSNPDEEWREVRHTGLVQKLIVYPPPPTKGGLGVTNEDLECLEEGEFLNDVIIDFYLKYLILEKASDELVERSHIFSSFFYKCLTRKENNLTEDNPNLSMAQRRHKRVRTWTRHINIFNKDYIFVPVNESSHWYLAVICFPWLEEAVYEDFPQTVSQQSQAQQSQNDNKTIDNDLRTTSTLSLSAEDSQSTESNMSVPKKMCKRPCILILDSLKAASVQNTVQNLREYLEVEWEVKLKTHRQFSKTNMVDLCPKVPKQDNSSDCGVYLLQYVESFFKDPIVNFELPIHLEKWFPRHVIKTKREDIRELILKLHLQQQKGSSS
SENP8 block-1 = inhibitors of human SENP8 protease; purified SENP8, Z-RLRGG-aminoluciferin cleavage, luminescence; inhibition, % at 10 µM; Q96LD8; 1.2% of 330,000 active; in the data active = inhibition above about 50%
SENP8 block-2 = SENP8 (human) protease inhibition | Q96LD8 | recombinant SENP8, Nedd8 substrate fluorescence | inhibition, % at 20 µM | 0.64% of 360,000 active | AID 602440; in the data active = inhibition mostly above about 40%, no sharp cut-off; inactive = mostly below about 27%
Platelet DG rel = platelet dense granule release activity; 0.22% of 300,000 active; human platelet-rich plasma, SFLLRN dense granule ATP release, luminescence; inhibition, %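 (compounds screened at 7.5 µM in platelet-rich plasma)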;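 active = mean replicate score, as percent of positive control, at or above 50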
SENP8 confirm = human SENP8 inhibition, confirmed | 40% of 6,200 active | shares compounds with SENP7 block | AID 488912 | Recombinant SENP8, Z-RLRGG-aminoluciferin luminescence, 60 min | inhibition, % at 12.5 µM;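 active = mean inhibition across replicates above about 50%, limit read from the data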
SENP6 conf = confirmation of human SENP6 protease inhibitors; shares compounds with SENP7 block; recombinant SENP6, Z-RLRGG-aminoluciferin luminescence; inhibition, % at 12.5 µM; 58% of 6,200 active; AID 488915
SENP7 confirm = human SENP7 inhibition, confirmed; shares compounds with SENP7 block; recombinant SENP7, Z-RLRGG-aminoluciferin luminescence, 40 min; inhibition, % at 12.5 µM; 69% of 6,200 active
Casp3 select = caspase-3 inhibition (SENP selectivity assay) | shares compounds with SENP7 block | purified caspase-3, Z-DEVD-aminoluciferin luminescence, 60 min | inhibition, % at 12.5 µM | 60% of 6,200 active;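 active = mean inhibition above about 50%, limit read from the data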
Luc interf = counter-screen for SENP inhibitors: luminescence interference; AID 488919; Pre-incubated SENP8/Z-RLRGG-aminoluciferin, luciferase luminescence interference; inhibition, % at 12.5 µM; shares compounds with SENP7 block; 39% of 6,200 active;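 active = mean inhibition above about 50% when retested at one dose, limit read from the data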
Large screens that a line does not name were inactive (follow-up assays come after a bar, where shown). Hits are enriched below; roughly 2.6% of the tested compounds scored in any of these assays.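 The calls were made as follows, unless noted: active = mean inhibition above about 50% in the one-dose retest (limit read from the data); inactive = the rest.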

O=C(O)COc1ccc(NC(=O)c2ccc3c(c2)C(=O)N(C2CCCCC2)C3=O)cc1	none (no result: SENP6 inh, SENP7 block, SENP8 block-1)
CCCCn1c(N)c(N(CC(C)C)C(=O)c2cccs2)c(=O)[nH]c1=O	none
O=C(O)c1ccc(COc2cccc(CO)c2)cc1	SENP6 inh 74.4, SENP7 block 86.2, SENP8 block-1 64.1, Platelet DG rel 75.1 | SENP8 confirm inactive | SENP6 conf 70.5 | SENP7 confirm 93.0 | Casp3 select 93.2 | Luc interf 74.1
COc1ccc(/C=C/C(=O)Nc2cccnc2Cl)cc1	SENP6 inh 89.2, SENP7 block 91.5, SENP8 block-1 88.9 | SENP8 confirm inactive | SENP6 conf 92.2 | SENP7 confirm 100.7 | Casp3 select 94.6 | Luc interf 61.9
O=C(CN1C(=O)C(=O)N(Cc2ccccc2)C1=O)Nc1cc(Cl)cc(Cl)c1	none
Cc1cc(Cl)ccc1-c1nc(NCc2ccccc2)nc2ccsc12	none (no result: SENP6 inh, SENP7 block, SENP8 block-1, Platelet DG rel)
Cc1cc2ncn(S(=O)(=O)c3ccc(S(N)(=O)=O)cc3)c2cc1C	none (no result: SENP6 inh, SENP7 block, SENP8 block-1, Platelet DG rel)
O=C1NC2=C(C(=O)CCC2)C(c2cccc([N+](=O)[O-])c2)N1 (stereo not given)	none
CCOC(=O)c1cn2nc(N3CCCCC3)ccc2n1	SENP6 inh 72, SENP7 block 71, SENP8 block-1 68 | SENP8 confirm 72 | SENP6 conf 72 | SENP7 confirm 93 | Casp3 select 89 | Luc interf 78
O=C(Nc1sc2c(c1C(=O)O)CCCC2)c1ccc(F)cc1	SENP6 inh 87.7, SENP8 block-1 75.5 | SENP8 confirm 88.5 | SENP6 conf 86.5 | SENP7 confirm 94.3 | Casp3 select 80.3 | Luc interf 78.1
CCN(c1cccc(C)c1)S(=O)(=O)c1ccc2c(c1)N(C(C)=O)CCS2	none
Cc1cccc(/C=N\N=C\c2cccc(C)c2)c1	SENP6 inh 63.5, SENP7 block 51.0 | SENP8 confirm inactive | SENP6 conf 53.5 | SENP7 confirm 80.9 | Casp3 select inactive | Luc interf inactive
Cc1ccccc1-n1nc2c(c1NC(=O)C(C)(C)C)CS(=O)(=O)C2	none
COc1ccc(-c2cc3ccc(OCc4nn[nH]n4)cc3oc2=O)cc1OC	SENP6 inh 76, SENP7 block 65, SENP8 block-1 51 | SENP8 confirm 67 | SENP6 conf 66 | SENP7 confirm 91 | Casp3 select 85 | Luc interf 72
COc1ccc(CN2C(=O)c3ccccc3C2C(=O)NC2CCCCCC2)c(OC)c1 (stereo not given)	none (no result: SENP6 inh, SENP7 block, SENP8 block-1)
Cc1ccc(/C(N)=N/OC(=O)c2ccc(F)cc2)cc1	SENP7 block 61 | SENP8 confirm inactive | SENP6 conf inactive | SENP7 confirm 69 | Casp3 select 62 | Luc interf inactive
CCCCOCCCNC(=O)CN1C(=O)c2ccccc2C1=O	SENP7 block 88.0 | SENP8 confirm inactive | SENP6 conf inactive | SENP7 confirm inactive | Casp3 select inactive | Luc interf inactive
O=C1CC(c2ccco2)CC2=C1C=Nc1ccccc1N2 (stereo not given)	none
COc1ccc(Cn2c(-c3ccco3)nc3oc4cc(OC)ccc4c(=O)c3c2=O)cc1	SENP6 inh 50.3 | SENP8 confirm inactive | SENP6 conf inactive | SENP7 confirm inactive | Casp3 select inactive | Luc interf inactive
CSCCC(NS(=O)(=O)c1ccccc1)C(=O)OCc1cc(=O)oc2cc(O)ccc12 (stereo not given)	none
Fc1ccccc1/C=N/Nc1nc2ccccc2o1	SENP7 block 69.5 | SENP8 confirm inactive | SENP6 conf inactive | SENP7 confirm inactive | Casp3 select inactive | Luc interf inactive
COc1ccc(-c2csc(NC(=O)c3ccc(C(C)(C)C)cc3)c2C(=O)O)cc1	none (no result: SENP1 FRET inh, SENP8 block-2)
Cc1ccccc1S(=O)(=O)Oc1ccc2ccc(O)cc2c1	none
Cc1ccsc1C(=O)Nc1nccs1	SENP6 inh 63.8, SENP7 block 63.1, SENP8 block-1 50.8 | SENP8 confirm 58.5 | SENP6 conf 57.2 | SENP7 confirm 86.1 | Casp3 select 85.5 | Luc interf 52.0
Cc1noc(C)c1C(=O)OCC(=O)c1ccc[nH]1	none
Cc1csc(NC(=O)c2sccc2C)n1	SENP6 inh 95.5, SENP7 block 96.1, SENP8 block-1 91.4 | SENP8 confirm 94.6 | SENP6 conf 95.1 | SENP7 confirm 101.2 | Casp3 select 97.5 | Luc interf 94.3
Cc1c(CC(=O)N2CCC(O)CC2)c(=O)oc2cc3c(cc12)CCC1(CCCCC1)O3	none (no result: SENP6 inh, SENP7 block, SENP8 block-1, Platelet DG rel)
COCCN(Cc1cc2ccc(C)cc2[nH]c1=O)S(=O)(=O)c1ccccc1	none
O=c1ccc2cccc([N+](=O)[O-])c2[nH]1	none (no result: SENP6 inh, SENP7 block, SENP8 block-1, Platelet DG rel)
CCOC(=O)CNC(=O)CSc1ncnc2c1cnn2-c1ccc(C)cc1	SENP6 inh 52.3 | SENP8 confirm inactive | SENP6 conf inactive | SENP7 confirm inactive | Casp3 select inactive | Luc interf inactive
CC1CCC/C(=N/Nc2nc3ccccc3s2)C1 (stereo not given)	SENP7 block 54.2, SENP8 block-1 55.5 | SENP8 confirm inactive | SENP6 conf 68.1 | SENP7 confirm 87.9 | Casp3 select inactive | Luc interf 52.3
CC(NC(=S)NCc1ccccc1)C12CC3CC(CC(C3)C1)C2 (stereo not given)	none
Cc1ccc(-c2nc(-c3ccncc3)no2)c(Cl)c1	SENP6 inh 71.2, SENP7 block 88.7, SENP8 block-1 74.6 | SENP8 confirm inactive | SENP6 conf inactive | SENP7 confirm inactive | Casp3 select inactive | Luc interf inactive
O=C(N/N=C/c1ccc(Cl)cc1)c1n[nH]c2c1CCCC2	none
N#Cc1ccccc1COC(=O)c1ccc2c(c1)OCCO2	SENP6 inh 61.4 (no result: Platelet DG rel) | SENP8 confirm 59.2 | SENP6 conf 52.0 | SENP7 confirm 78.0 | Casp3 select inactive | Luc interf inactive
CC1=NN(c2ccc(Br)cc2)C(=O)/C1=C/c1cccs1	SENP6 inh 75, SENP7 block 70, SENP8 block-2 43 | SENP8 confirm inactive | SENP6 conf inactive | SENP7 confirm inactive | Casp3 select inactive | Luc interf inactive
CCOC(=O)CNC(=O)c1sc(NC(=O)c2ccccc2F)nc1C	SENP6 inh 76.8, SENP7 block 88.2, SENP8 block-1 69.5 | SENP8 confirm inactive | SENP6 conf 75.2 | SENP7 confirm 93.9 | Casp3 select 91.9 | Luc interf 78.7
NC1=CC(=O)C(=O)c2ccccc21	none (no result: SENP6 inh, SENP7 block, SENP8 block-1, Platelet DG rel)
